Test results as given in ChEMBL document CHEMBL1131046, “Substituted salicylanilides as inhibitors of two-component regulatory systems in bacteria” (J Med Chem, 1998).
≈ marks a conversion by molar mass, not a printed value. Calls of active or inactive are those of the source. The rule behind the calls is not given here.

Assays:
[1] = target: T1, KinA/Spo0F (sporulation kinase A/sporulation initiation phosphotransferase F) (Bacillus subtilis (strain 168), UniProt P06628+P16497); assay: Inhibition of autophosphorylation of the two-component signal transduction system kinase was measured using the KinA/Spo0F regulatory system of Bacillus subtilis.; type: functional
T1 sequence (P06628 whole entry): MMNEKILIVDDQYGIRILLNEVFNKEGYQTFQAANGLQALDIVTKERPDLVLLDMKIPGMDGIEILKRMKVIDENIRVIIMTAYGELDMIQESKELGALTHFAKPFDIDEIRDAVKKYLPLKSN
T1 sequence (P16497 whole entry): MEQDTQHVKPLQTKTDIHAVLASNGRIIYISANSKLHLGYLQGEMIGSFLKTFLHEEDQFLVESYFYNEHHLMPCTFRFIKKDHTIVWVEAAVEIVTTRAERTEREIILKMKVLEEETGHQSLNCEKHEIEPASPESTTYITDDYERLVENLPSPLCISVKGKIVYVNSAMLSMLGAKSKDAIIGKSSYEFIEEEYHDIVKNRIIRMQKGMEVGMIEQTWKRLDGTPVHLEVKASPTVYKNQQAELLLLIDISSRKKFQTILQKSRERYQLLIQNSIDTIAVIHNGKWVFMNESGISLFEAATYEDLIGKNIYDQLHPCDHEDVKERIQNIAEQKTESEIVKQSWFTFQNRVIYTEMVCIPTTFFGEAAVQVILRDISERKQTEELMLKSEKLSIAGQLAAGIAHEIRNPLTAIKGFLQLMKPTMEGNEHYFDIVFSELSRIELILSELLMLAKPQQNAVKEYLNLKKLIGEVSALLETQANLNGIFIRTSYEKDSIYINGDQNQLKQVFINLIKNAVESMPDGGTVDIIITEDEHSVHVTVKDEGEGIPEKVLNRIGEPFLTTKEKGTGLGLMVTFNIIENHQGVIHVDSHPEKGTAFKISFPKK

[2] = system: Staphylococcus aureus; assay: Minimum inhibitory activity against Staphylococcus aureus MRSA OC2089.; type: functional
Summary of the method: (§1)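 MIC by NCCLS broth microdilution. Strains are ATCC and clinical isolates, including methicillin-resistant S. aureus.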

[3] = system: Staphylococcus aureus; assay: Minimum inhibitory activity against Staphylococcus aureus ATCC 29213.; type: functional; summary of the method: as §1
[4] = system: Enterococcus faecium; assay: Minimum inhibitory activity against Enterococcus faecium OC3312.; type: functional; summary of the method: as §1
[5] = system: Enterococcus faecalis; assay: Minimum inhibitory activity against Enterococcus faecalis OC3041.; type: functional; summary of the method: as §1
[6] = system: Enterococcus faecalis; assay: Activity of the VanS/VanR TCS in Enterococcus faecalis OC3364; -{i} indicate over-expression of luciferase in both strains; type: functional, organism-based
Summary of the method: (§2)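 E. faecalis OC3364 (JH2-derived) carries vanR vanS and a vanH-luc fusion on separate plasmids. […] OD600 was read every 30 min. At 2 h, cells were lysed by 10 min shaking in an equal volume of Genepol X-80 mix. Luciferase RLU was read with ATP, coenzyme A and luciferin. Specific activity (RLU/OD600) was compared with an untreated control.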

[7] = system: Staphylococcus aureus; assay: Minimum inhibitory activity against methicillin resistant Staphylococcus aureus (MRSA) OC2089.; type: functional
Summary of the method: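 Broth microdilution MIC following NCCLS methods for aerobically growing bacteria.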

[8] = system: Enterococcus faecalis; assay: Percentage of specific activity relative to untreated control at a concentration allowing 80% growth.; type: functional
Summary of the method: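 OD600 is followed every 30 min. Luciferase RLU/OD600 is measured 2 h after induction. The value is specific activity as a percentage of untreated control, taken at the compound concentration allowing 80% growth.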

[9] = system: Enterococcus faecalis; assay: Activity of the VanS/VanR TCS in Enterococcus faecalis OC3364; + indicate decrease of the luciferase specific activity relative to an untreated control; type: functional, organism-based
Summary of the method: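 Reporter assay in Enterococcus faecalis OC3364 (from JH2) carrying vanR vanS and a Φ(vanH-luc) fusion on separate plasmids. […] OD600 is read every 30 min. At 2 h cells are lysed and luciferase RLU is read with ATP, coenzyme A and luciferin. Specific activity = RLU/OD600, compared with an untreated control.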

[10] = system: Enterococcus faecalis; assay: Activity of the VanS/VanR TCS in Enterococcus faecalis OC3364; +{i} indicate induced overexpression of luciferase specific activity; type: functional, organism-based; summary of the method: as §2
[11] = system: Enterococcus faecalis; assay: Activity of the VanS/VanR TCS in Enterococcus faecalis OC3364; +{i} indicate induced over-expression of luciferase specific activity; type: functional, organism-based; summary of the method: as §2

Row | IC50 [1] [µM] | SMILES | MIC [3] [µg/mL] | MIC [4] [µg/mL] | MIC [5] [µg/mL] | MIC [7] [µg/mL] | further results
1 | > 500 | O=C(Nc1ccc([N+](=O)[O-])cc1)c1cc(Cl)cc(Cl)c1O | 4 (≈ 12.2 µM) | > 64 | > 32 | – | MIC [2]: 4 µg/mL (≈ 12.2 µM)
2 | 86 | Cc1cc(C(CN)c2ccc(Cl)cc2)c(Cl)cc1NC(=O)c1cc(I)cc(I)c1O (stereo not drawn) | – | – | – | – | –
3 | > 500 | COc1ccc(NC(=O)c2cc(Cl)cc(Cl)c2O)cc1 | – | – | – | – | –
4 | – | CN[C@H](CC(C)C)C(=O)N[C@H]1C(=O)N[C@@H](CC(N)=O)C(=O)N[C@H]2C(=O)N[C@H]3C(=O)N[C@H](C(=O)N[C@H](C(=O)O)c4cc(O)cc(O)c4-c4cc3ccc4O)[C@H](O)c3ccc(c(Cl)c3)Oc3cc2cc(c3O[C@@H]2O[C@H](CO)[C@@H](O)[C@H](O)[C@H]2O[C@H]2C[C@](C)(N)[C@H](O)[C@H](C)O2)Oc2ccc(cc2Cl)[C@H]1O [VANCOMYCIN] | – | > 128 | – | – | –
5 | > 500 | Cc1cc(C(C#N)c2ccc(Cl)cc2)c(Cl)cc1NC(=O)c1cc(Cl)ccc1O (stereo not drawn) | – | – | – | – | –
6 | > 500 | Cc1cc(C(=O)c2ccc(Cl)cc2)c(Cl)cc1NC(=O)c1cc(I)cc(I)c1O | – | – | – | – | –
7 | 2.8 | Cc1cc(C(C#N)c2ccc(Cl)cc2)c(Cl)cc1NC(=O)c1cccc(O)c1O (stereo not drawn) | 16 (≈ 37.4 µM) | 16 (≈ 37.4 µM) | 16 (≈ 37.4 µM) | – | MIC [2]: 16 µg/mL (≈ 37.4 µM); AG80 [8]: 66%; Activity [9]: Active
8 | 185 | O=C(Nc1ccc(Cl)cc1)c1cc(Cl)cc(Cl)c1O | – | – | – | – | –
9 | > 500 | O=C(Nc1ccc(Cl)c(Cl)c1)c1cc(Cl)ccc1O | – | – | – | – | –
10 | > 500 | O=C(Nc1ccc(Cl)c(Cl)c1)c1cc(C(F)(F)F)ccc1O | – | – | – | – | –
11 | 9 | Cc1cc(C(C#N)c2ccc(Cl)cc2)c(Cl)cc1NC(=O)c1cc(C(F)(F)F)cc(C(F)(F)F)c1O (stereo not drawn) | – | – | – | – | –
12 | > 500 | COc1cc(OC)c(O)c(C(=O)Nc2ccc(Cl)c(Cl)c2)c1 | – | – | – | – | –
13 | > 500 | Cc1cc(C(C#N)c2ccc(Cl)cc2)c(Cl)cc1NC(=O)c1cc(C(C)(C)C)cc(C(C)(C)C)c1O (stereo not drawn) | – | – | – | – | –
14 | 250 | COc1cc(OC)c(O)c(C(=O)Nc2cc(Cl)c(C(C#N)c3ccc(Cl)cc3)cc2C)c1 (stereo not drawn) | – | – | – | – | –
15 | – | O=C(Nc1ccc(Cl)c(Cl)c1)c1cc(Cl)cc(Cl)c1O [3,3',4',5-TETRACHLOROSALICYLANILIDE] | 0.5 (≈ 1.42 µM) | 1 (≈ 2.85 µM) | 0.5 (≈ 1.42 µM) | 0.25 (≈ 0.712 µM) | Activity [10]: Active
16 | > 500 | CC(C)(C)c1cc(C(=O)Nc2ccc(Cl)c(Cl)c2)c(O)c(C(C)(C)C)c1 | – | – | – | – | –
17 | 9.5 | O=C(Nc1ccc(Cl)c(Cl)c1)c1cccc(O)c1O | 8 (≈ 26.8 µM) | 32 (≈ 107 µM) | 8 (≈ 26.8 µM) | – | MIC [2]: 8 µg/mL (≈ 26.8 µM); AG80 [8]: 48%; Activity [9]: Active
18 | – | Cc1onc(-c2ccccc2)c1C(=O)N[C@@H]1C(=O)N2[C@@H]1SC(C)(C)[C@@H]2C(=O)O [OXACILLIN] | 0.25 (≈ 0.623 µM) | > 64 | 16 (≈ 39.9 µM) | – | MIC [2]: > 64 µg/mL

Row | SMILES | IC50 [1] [µM] | MIC [3] [µg/mL] | MIC [4] [µg/mL] | MIC [5] [µg/mL] | MIC [7] [µg/mL] | further results
19 | O=C(Nc1ccc(Cl)c(C(F)(F)F)c1)c1cc(Cl)cc(Cl)c1O | 50 | 0.5 (≈ 1.3 µM) | 1 (≈ 2.6 µM) | 0.5 (≈ 1.3 µM) | 0.25 (≈ 0.65 µM) | Activity [6]: inactive
20 | Cc1cc(C(C#N)c2ccc(Cl)cc2)c(Cl)cc1NC(=O)c1cc(C(F)(F)F)ccc1O (stereo not drawn) | 19 | 1 (≈ 2.09 µM) | 1 (≈ 2.09 µM) | 1 (≈ 2.09 µM) | 1 (≈ 2.09 µM) | AG80 [8]: 95%
21 | O=C(Nc1ccccc1)c1cc(Cl)cc(Cl)c1O | > 500 | 1 (≈ 3.54 µM) | 32 (≈ 113 µM) | 64 (≈ 227 µM) | 4 (≈ 14.2 µM) | –
22 | O=C(Nc1ccc(Cl)c(Cl)c1)c1cc(C(F)(F)F)cc(C(F)(F)F)c1O | 27 | 1 (≈ 2.39 µM) | 2 (≈ 4.78 µM) | 2 (≈ 4.78 µM) | 1 (≈ 2.39 µM) | Activity [10]: Active
23 | O=C(Nc1ccc(Cl)c(Cl)c1)c1cc(I)cc(I)c1O | 21 | 1 (≈ 1.87 µM) | 0.5 (≈ 0.936 µM) | 0.5 (≈ 0.936 µM) | 0.25 (≈ 0.468 µM) | Activity [10]: Active
24 | Cc1cc(C(C#N)c2ccc(Cl)cc2)c(Cl)cc1NC(=O)c1cc(Cl)cc(Cl)c1O (stereo not drawn) | 4.8 | 1 (≈ 2.08 µM) | 2 (≈ 4.17 µM) | 2 (≈ 4.17 µM) | – | MIC [2]: 1 µg/mL (≈ 2.08 µM); Activity [11]: Active
25 | CC(C)(C)c1ccc(NC(=O)c2cc(Cl)cc(Cl)c2O)cc1 | 67 | 2 (≈ 5.91 µM) | 4 (≈ 11.8 µM) | 8 (≈ 23.7 µM) | 2 (≈ 5.91 µM) | Activity [6]: inactive
26 | Cc1cc(C(C#N)c2ccc(Cl)cc2)c(Cl)cc1NC(=O)c1cc(I)cc(I)c1O (stereo not drawn) [CLOSANTEL] | 3.8 | 2 (≈ 3.02 µM) | 1 (≈ 1.51 µM) | 0.12 (≈ 0.181 µM) | 1 (≈ 1.51 µM) | AG80 [8]: 100%
